This passage reports IC50 results from ChEMBL document CHEMBL2040753, “Development of potent and selective inhibitors of aldo-keto reductase 1C3 (type 5 17β-hydroxysteroid dehydrogenase) based on N-phenyl-aminobenzoates and their structure-activity relationships” (J Med Chem, 2012).

Assay [1] addresses T1, Aldo-keto reductase family 1 member C3 (Homo sapiens, UniProt P42330).
T1 sequence (P42330 whole entry): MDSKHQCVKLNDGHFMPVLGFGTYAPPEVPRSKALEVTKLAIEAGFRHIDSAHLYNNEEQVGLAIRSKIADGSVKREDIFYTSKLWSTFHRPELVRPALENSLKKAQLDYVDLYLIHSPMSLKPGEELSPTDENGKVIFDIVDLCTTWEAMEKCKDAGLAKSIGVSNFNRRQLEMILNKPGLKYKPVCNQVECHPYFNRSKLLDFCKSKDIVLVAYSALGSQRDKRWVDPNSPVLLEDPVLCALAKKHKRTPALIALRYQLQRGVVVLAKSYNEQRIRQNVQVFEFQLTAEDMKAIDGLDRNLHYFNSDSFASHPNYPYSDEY
Kind of assay: Inhibition of recombinant AKR1C3 assessed as NADP+ dependent oxidation of S-tetralol by fluorescence assay.

For assay [2], the target named is T2, Aldo-keto reductase family 1 member C2 (Homo sapiens, UniProt P52895).
T2 sequence (P52895 whole entry): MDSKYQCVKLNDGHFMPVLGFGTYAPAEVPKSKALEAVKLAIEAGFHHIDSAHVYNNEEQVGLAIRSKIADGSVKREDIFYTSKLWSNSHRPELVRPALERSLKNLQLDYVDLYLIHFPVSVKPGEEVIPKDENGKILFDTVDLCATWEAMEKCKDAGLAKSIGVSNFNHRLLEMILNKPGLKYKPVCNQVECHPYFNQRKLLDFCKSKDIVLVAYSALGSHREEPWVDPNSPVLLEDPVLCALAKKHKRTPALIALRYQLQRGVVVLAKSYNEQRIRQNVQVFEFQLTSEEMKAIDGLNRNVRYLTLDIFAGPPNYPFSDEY
Briefly: Inhibition of recombinant AKR1C2 assessed as NADP+ dependent oxidation of S-tetralol by fluorescence assay. An outline of the steps:
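Homogeneous recombinant enzyme; continuous oxidation of S-tetralol (at each isoform's KM) with 200 μM NADP+ in 100 mM phosphate pH 7.0, 4% DMSO, 37 °C. Initial velocities compared with solvent control; quadruplicate points over a range of inhibitor concentrations; IC50 from curve fit.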

One may read the IC50 as the concentration that inhibits the measured activity by half. Consider `COc1ccc(C(=O)O)c(Nc2cccc(C(=O)O)c2)c1`, for which the IC50 in assay [1] is 1.45 µM; in assay [2], 8.38 µM.

As for `COc1ccc(C(=O)O)c(Nc2ccc(C)cc2)c1`, the IC50 in assay [1] worked out at 0.8 µM; in assay [2], 1.11 µM.

For the compound `O=C(O)c1ccc(Nc2ccc(C(=O)O)cc2)cc1`, the IC50 in assay [1] stood at 2.37 µM; in assay [2] it was 6.3 µM.

On to `O=C(O)c1ccc(Nc2ccc(Cl)cc2)cc1`, for which the results for the IC50 in assay [1] and in assay [2] were 1.05 µM and 20 µM, respectively.

Regarding `COc1ccc(Nc2ccccc2C(=O)O)cc1`, the values for the IC50 in assay [1] and in assay [2] were 0.09 µM and 0.7 µM, respectively.

On to `COc1ccc(Nc2cc(OC)ccc2C(=O)O)cc1`, for which the IC50 in assay [1] came out at 0.25 µM; in assay [2], 0.91 µM.

For the compound `COc1cccc(Nc2ccc(C(=O)O)cc2)c1`, the IC50 in assay [1] stood at 2.65 µM; in assay [2], 84.4 µM.

In the case of `COc1ccc(C(=O)O)c(Nc2ccc(Cl)cc2)c1`, the 50% inhibitory concentration (IC50) in assay [1] was found to be 0.22 µM; in assay [2], 0.29 µM.

Turning to `Cc1cccc(Nc2cccc(C(=O)O)c2)c1`, the IC50 in assay [1] turned out to be 1.88 µM; in assay [2] it was 22.9 µM.

Regarding `Cc1cccc(Nc2ccccc2C(=O)O)c1`, the IC50 was found to be 0.24 µM in assay [1] and 0.38 µM in assay [2].

For `COc1ccc(C(=O)O)c(Nc2ccc([N+](=O)[O-])cc2)c1`, the IC50 in assay [1] was 0.5 µM; in assay [2], 0.19 µM.

With `COc1ccccc1Nc1ccc(C(=O)O)cc1`, the IC50 was determined as 3.39 µM in assay [1] and 29.3 µM in assay [2].

Regarding `COc1ccc(Nc2ccccc2C(=O)O)c([N+](=O)[O-])c1`, the IC50 in assay [1] came out at 0.03 µM; in assay [2], 0.92 µM.

For `O=C(O)c1ccccc1Nc1ccc(Cl)cc1`, the values for the IC50 in assay [1] and in assay [2] were 0.07 µM and 0.41 µM, respectively.

As for `O=C(O)c1cccc(Nc2cccc(Cl)c2)c1`, the values for the IC50 in assay [1] and in assay [2] were 0.46 µM and 7.17 µM, respectively.

Consider `CC(=O)c1ccc(Nc2ccc(C)cc2)c(C(=O)O)c1`, for which the IC50 in assay [1] was 1.65 µM; in assay [2] it was 8.23 µM.

For `CC(=O)c1ccc(Nc2ccccc2C(C)=O)c(C(=O)O)c1`, the IC50 in assay [1] worked out at 4.44 µM; in assay [2], 12.7 µM.

Take `CC(=O)c1ccc(Nc2cc(C)cc(C)c2)c(C(=O)O)c1`: the figures for the IC50 in assay [1] and in assay [2] were 1.82 µM and 10.6 µM, respectively.

As to `O=C(O)c1ccc(Nc2cccc(C(=O)O)c2)cc1`, the IC50 in assay [1] amounted to 1.64 µM; in assay [2], 19.9 µM.

With `COc1cc(Nc2cc(OC)ccc2C(=O)O)cc(OC)c1`, the values for the IC50 in assay [1] and in assay [2] were 2.22 µM and 6.78 µM, respectively.

In the case of `O=C(O)c1ccccc1Nc1ccc([N+](=O)[O-])cc1`, the IC50 in assay [1] was determined as 0.16 µM; in assay [2] it was 0.28 µM.

With `CC(=O)c1ccc(Nc2ccc(C(C)=O)cc2C(=O)O)cc1`, the figures for the IC50 in assay [1] and in assay [2] were 0.47 µM and 18.7 µM, respectively.

Turning to `COc1ccc(C(=O)O)c(Nc2ccc(C(C)=O)cc2)c1`, the half-inhibitory concentration (IC50) in assay [1] was determined as 0.5 µM; in assay [2] it was 0.27 µM.

As to `CC(=O)c1ccc(Nc2cc(C(F)(F)F)cc(C(F)(F)F)c2)c(C(=O)O)c1`, the results for the IC50 in assay [1] and in assay [2] were 1.76 µM and 16 µM, respectively.

Consider `CC(=O)c1cccc(Nc2ccccc2C(=O)O)c1`, for which the IC50 in assay [1] came to 0.14 µM; in assay [2], 1.55 µM.

As to `Cc1cc(C)cc(Nc2ccc(C(=O)O)cc2)c1`, the IC50 in assay [1] amounted to 0.87 µM; in assay [2] it was 49.3 µM.

Regarding `O=C(O)c1cccc(Nc2ccccc2C(=O)O)c1`, the IC50 in assay [1] was 0.98 µM; in assay [2] it was 4.16 µM.

Turning to `CC(=O)c1ccc(Nc2ccc(Cl)cc2)c(C(=O)O)c1`, the IC50 in assay [1] came to 0.6 µM; in assay [2] it was 2.23 µM.

`COc1cc(Nc2ccc(C(C)=O)cc2C(=O)O)cc(OC)c1`: the IC50 in assay [1] worked out at 0.9 µM; in assay [2] it was 26.8 µM.

For `O=C(O)c1ccccc1Nc1cccc(Cl)c1`, the IC50 in assay [1] and in assay [2] was 0.15 µM throughout.

With `COc1ccc(Nc2ccc(C(C)=O)cc2C(=O)O)cc1`, the IC50 in assay [1] was found to be 0.61 µM; in assay [2], 0.91 µM.

Regarding `COc1ccc(C(=O)O)c(Nc2ccc(C(=O)O)cc2)c1`, the IC50 in assay [1] was 0.69 µM; in assay [2], 0.98 µM.

Take `COc1ccc(C(=O)O)c(Nc2cccc([N+](=O)[O-])c2)c1`: the IC50 in assay [1] came out at 0.08 µM; in assay [2], 0.19 µM.

Take `CC(=O)c1ccc(Nc2ccccc2[N+](=O)[O-])c(C(=O)O)c1`: the IC50 in assay [1] is 1.11 µM; in assay [2], 3.97 µM.

Take `COc1ccc(Nc2ccc(C(=O)O)cc2)c([N+](=O)[O-])c1`: the figures for the IC50 in assay [1] and in assay [2] were 2.06 µM and 59.2 µM, respectively.

As to `CC(=O)c1ccc(Nc2ccc(C(=O)O)cc2)cc1`, the figures for the IC50 in assay [1] and in assay [2] were 2.5 µM and 24.5 µM, respectively.

Consider `CC(=O)c1ccc(Nc2ccccc2)c(C(=O)O)c1`, for which the half-maximal inhibitory concentration (IC50) in assay [1] turned out to be 2.53 µM; in assay [2], 3.81 µM.

`O=C(O)c1ccc(Nc2ccc([N+](=O)[O-])cc2)cc1`: the IC50 in assay [1] is 1.32 µM; in assay [2] it was 11.1 µM.

As for `O=C(O)c1cccc(Nc2cccc(C(F)(F)F)c2)c1`, the IC50 in assay [1] was determined as 0.32 µM; in assay [2], 16 µM.

Take `O=C(O)c1cccc(Nc2cccc(C(=O)O)c2)c1`: the IC50 in assay [1] was 3.57 µM; in assay [2], more than 100 µM.

As to `CC(=O)c1ccc(Nc2cccc(Cl)c2)c(C(=O)O)c1`, the values for the IC50 in assay [1] and in assay [2] were 1.16 µM and 2.55 µM, respectively.

As to `O=C(O)c1cccc(Nc2cc(C(F)(F)F)cc(C(F)(F)F)c2)c1`, the IC50 in assay [1] was 0.25 µM; in assay [2], 19.2 µM.

Take `O=C(O)c1cccc(Nc2ccc([N+](=O)[O-])cc2OC(F)(F)F)c1`: the results for the IC50 in assay [1] and in assay [2] were 0.04 µM and 1.78 µM, respectively.

For the compound `CC(=O)c1ccc(Nc2ccc(Br)cc2)c(C(=O)O)c1`, the IC50 in assay [1] worked out at 0.25 µM; in assay [2], 0.49 µM.

As for `COc1cc(Nc2ccccc2C(=O)O)cc(OC)c1`, the IC50 in assay [1] stood at 0.89 µM; in assay [2], 3.4 µM.

As for `CC(=O)c1ccc(Nc2cccc([N+](=O)[O-])c2)c(C(=O)O)c1`, the IC50 in assay [1] turned out to be 0.98 µM; in assay [2], 3.17 µM.

Take `COc1ccc(Nc2ccc(C(=O)O)cc2)cc1`: the IC50 was 2.21 µM in assay [1] and 22.9 µM in assay [2].

`Cc1cccc(Nc2ccc(C(=O)O)cc2)c1`: the IC50 in assay [1] turned out to be 1.67 µM; in assay [2] it was 21.5 µM.

As to `COc1ccc(C(=O)O)c(Nc2ccccc2OC)c1`, the half-maximal inhibitory concentration (IC50) was determined as 1.73 µM in assay [1] and 2.4 µM in assay [2].

On to `CC(=O)c1ccc(Nc2ccccc2C(F)(F)F)c(C(=O)O)c1`, for which the figures for the IC50 in assay [1] and in assay [2] were 1.35 µM and 2.07 µM, respectively.

As for `O=C(O)c1ccc(Nc2cccc([N+](=O)[O-])c2)cc1`, the IC50 in assay [1] is 4.21 µM; in assay [2], more than 100 µM.

As for `CC(=O)c1ccc(Nc2ccc(C(=O)O)cc2)c(C(=O)O)c1`, the IC50 amounted to 1.55 µM in assay [1] and 18.9 µM in assay [2].

On to `COc1ccc(C(=O)O)c(Nc2cccc(C(F)(F)F)c2)c1`, for which the IC50 turned out to be 0.06 µM in assay [1] and 0.22 µM in assay [2].

With `O=C(O)c1ccc(Nc2cccc(C(F)(F)F)c2)cc1`, the IC50 in assay [1] stood at 0.5 µM; in assay [2] it was 11.1 µM.

With `O=C(O)c1ccccc1Nc1cccc([N+](=O)[O-])c1`, the IC50 in assay [1] turned out to be 0.04 µM; in assay [2] it was 0.51 µM.

As for `CC(=O)c1ccccc1Nc1cccc(C(=O)O)c1`, the figures for the IC50 in assay [1] and in assay [2] were 0.96 µM and 32.6 µM, respectively.

In the case of `O=C(O)c1cccc(Nc2cccc([N+](=O)[O-])c2)c1`, the IC50 turned out to be 0.29 µM in assay [1] and 19.3 µM in assay [2].

Turning to `COc1ccccc1Nc1cccc(C(=O)O)c1`, the IC50 worked out at 1.65 µM in assay [1] and 26.6 µM in assay [2].

For the compound `CC(=O)c1ccc(Nc2ccc(C(F)(F)F)cc2)c(C(=O)O)c1`, the IC50 was 0.14 µM in assay [1] and 2.73 µM in assay [2].

Consider `O=C(O)c1cccc(Nc2ccccc2[N+](=O)[O-])c1`, for which the concentration for half-maximal inhibition (IC50) in assay [1] amounted to 0.15 µM; in assay [2], 4.77 µM.

On to `Cc1cc(C)cc(Nc2cccc(C(=O)O)c2)c1`, for which the IC50 was 1.08 µM in assay [1] and 44.6 µM in assay [2].

`CC(=O)c1cccc(Nc2ccc(C(C)=O)cc2C(=O)O)c1`: the results for the IC50 in assay [1] and in assay [2] were 0.65 µM and 1.88 µM, respectively.

Regarding `O=C(O)c1ccc(Nc2ccccc2C(=O)O)cc1`, the values for the IC50 in assay [1] and in assay [2] were 2.74 µM and 3.26 µM, respectively.

Take `COc1ccc(C(=O)O)c(Nc2cc(C)cc(C)c2)c1`: the IC50 in assay [1] amounted to 1.73 µM; in assay [2], 3.24 µM.

Regarding `O=C(O)c1ccc(Nc2ccc(Br)cc2)cc1`, the IC50 in assay [1] is 1.18 µM; in assay [2] it was more than 30 µM.

On to `CC(=O)c1ccc(Nc2ccccc2C(=O)O)cc1`, for which the IC50 in assay [1] was 0.13 µM; in assay [2], 0.4 µM.

Take `COc1ccc(C(=O)O)c(Nc2ccccc2)c1`: the IC50 is 1.66 µM in assay [1] and 1.49 µM in assay [2].

With `COc1cccc(Nc2cccc(C(=O)O)c2)c1`, the figures for the IC50 in assay [1] and in assay [2] were 1.19 µM and 15.2 µM, respectively.

For the compound `Cc1ccc(Nc2ccccc2C(=O)O)cc1`, the IC50 is 0.36 µM in assay [1] and 1.46 µM in assay [2].

As to `CC(=O)c1cccc(Nc2cccc(C(=O)O)c2)c1`, the IC50 in assay [1] was 0.56 µM; in assay [2] it was 36.6 µM.
